High-throughput results as filed in PubChem.
Pf Dd2 inh: blocks growth of Plasmodium falciparum Dd2 parasites; AID 1159554; hit rate 2.3% among 94,000; activity change, % at 10 µM; P. falciparum Dd2 growth, SYBR Green, 72 h; active compounds read low; in the data active means activity change below about -80%
GASC1 inh: KDM4C (human) demethylase inhibition | hit rate 0.15% among 96,000 | Q9H3R0 | GST-KDM4C 2-372, H3K9me3 peptide, LANCE TR-FRET | inhibition, % at 12.5 µM | AID 720574;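 active means mean replicate inhibition above about 25%, with at least 55% of replicates also reaching it, limit read from the data, passing the limit was not always enough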
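material = GST-tagged GASC-1 (JMJD2C) catalytic fragment, aa 2-372 | amount = enzyme final amount 10 nM | medium = HEPES buffer, pH 7.5, plus ascorbate | also added = H3K9me3 peptide substrate, Fe(II), 2-oxoglutarate | dosing = single dose | times = 30 min demethylation and 1 h detection at room temperature | detection = LANCE TR-FRET | read-out basis = Fall in 671/618 emission ratio as inhibition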
T cruzi growth: T. cruzi proliferation inhibition. T. cruzi beta-gal in NIH3T3, GalScreen luminescence, 90 h. inhibition, % at 8.34 µM. hit rate 5.9% among 77,000. AID 624255;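 active means mean inhibition above about 93%, with at least 55% of replicates each passing it, limit read from the data, passing the limit was not always enough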
IDH1 mut inh: blocks human IDH1 R132H reductase activity. hit rate 0.18% among 70,000. O75874. AID 624101. diaphorase/resazurin fluorescence, 60 min. inhibition, % at 10 µM; in the data active means inhibition above about 34%;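 further: 0% = DMSO and 100% = no enzyme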
Target sequence (O75874 whole entry R132H): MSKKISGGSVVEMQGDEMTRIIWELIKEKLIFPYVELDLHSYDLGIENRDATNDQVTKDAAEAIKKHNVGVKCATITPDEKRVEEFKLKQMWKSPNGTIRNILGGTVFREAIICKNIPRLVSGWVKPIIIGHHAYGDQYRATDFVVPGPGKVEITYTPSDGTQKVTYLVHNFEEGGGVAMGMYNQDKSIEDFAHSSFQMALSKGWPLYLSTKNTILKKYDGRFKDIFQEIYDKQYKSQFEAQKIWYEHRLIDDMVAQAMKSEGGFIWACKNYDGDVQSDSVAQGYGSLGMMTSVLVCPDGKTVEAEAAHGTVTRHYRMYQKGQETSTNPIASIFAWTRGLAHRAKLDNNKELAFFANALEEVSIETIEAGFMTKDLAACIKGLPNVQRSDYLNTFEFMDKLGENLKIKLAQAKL
* = called active by the depositor; · = no result given. The list is not random: actives were taken first. Their share in the collection is about 5.8%.

SMILES | Pf Dd2 inh | GASC1 inh | T cruzi growth | IDH1 mut inh
C[C@@H]1CN([C@H](C)CO)C(=O)c2cc(NC(=O)CCCCCC(=O)Nc3ccccc3N)ccc2O[C@@H](C)CCCCO[C@H]1CN(C)Cc1ccc(Cl)c(Cl)c1 | -91* | 0 | · | 3
COCC#Cc1ccc([C@@H]2[C@H]3CN(Cc4cncnc4)CCCCN3[C@H]2CO)cc1 | -21 | 1 | 68 | ·
CO[C@@H](CN(C)Cc1cc(F)ccc1F)[C@@H](C)CN([C@H](C)CO)S(=O)(=O)c1ccc(F)cc1 | -40 | · | 47 | 0
C[C@@H]1CN([C@@H](C)CO)C(=O)c2c(c3ccccc3n2C)-c2ccccc2CO[C@@H]1CN(C)Cc1ccc(Oc2ccccc2)cc1 | -87* | -3 | · | ·
O=C(CCN1CCCCC1)NCC[C@H]1CC[C@H](NC(=O)Cc2cccnc2)[C@H](CO)O1 | 10 | 75* | 15 | 80*
CC(=O)O[C@]1(C(C)=O)CC[C@H]2[C@@H]3C=C(Cl)C4=CC(=O)C5CC5[C@]4(C)[C@H]3CC[C@@]21C (some centres not stated) | · | · | · | 0
COc1cccc(-c2ccc3c(c2)O[C@H](CN(C)C(=O)C2CCC2)[C@H](C)CN([C@H](C)CO)S3(=O)=O)c1 | -14 | -4 | 69 | 0
CC=Cc1ccc2n(c1=O)C[C@H]1[C@H](CO)[C@@H](C(=O)NCc3ccccc3)[C@@H]2N1Cc1ccccc1OC (mixture of isomers) | 1 | -1 | · | ·
COc1ccc(S(=O)(=O)N(C)C[C@@H]2OCCCC[C@H](C)Oc3ccc(NC(=O)Nc4cccc5ccccc45)cc3C(=O)N([C@H](C)CO)C[C@H]2C)cc1 | -86* | -1 | 12 | 0
COc1ccccc1C#Cc1ccc2c(c1)O[C@@H](CN(C)Cc1cccnc1)[C@H](C)CN([C@@H](C)CO)S2(=O)=O | -83* | -1 | · | ·
COc1ccc2c3c([nH]c2c1)[C@@H](CO)N(C(=O)Nc1ccc(F)cc1)CC31CCN(S(=O)(=O)c2cccc(C)c2)CC1 | -42 | -2 | · | ·
C[C@@H]1CN([C@@H](C)CO)C(=O)c2c(c3ccccc3n2C)-c2ccccc2CO[C@@H]1CN(C)S(=O)(=O)c1ccc(C(F)(F)F)cc1 | -89* | 0 | · | ·
Cc1cccc(-n2c(SCC(=O)c3ccccc3)nnc2-c2ccncc2)c1C | · | · | · | 4
CC(C)CC#Cc1ccc2c(c1)O[C@H](CN(C)CC1CCOCC1)[C@@H](C)CN([C@H](C)CO)S2(=O)=O | -59 | 0 | 120 | -3
COc1ccc(S(=O)(=O)N(C)C[C@@H]2OCCCC[C@@H](C)Oc3ccc(NC(=O)Nc4ccc(C(F)(F)F)cc4)cc3C(=O)N([C@@H](C)CO)C[C@@H]2C)cc1 | -88* | -1 | 85 | ·
COc1cccc(-c2ccc3c(c2)O[C@@H](CN(C)C(=O)C2CCC2)[C@@H](C)CN([C@@H](C)CO)S3(=O)=O)c1 | -35 | -2 | 93 | ·
C[C@@H]1CN([C@@H](C)CO)C(=O)c2cccc(NC(=O)c3nc4ccccc4s3)c2O[C@H]1CN(C)C(=O)NC1CCCCC1 | -89* | 1 | 0 | -2
C[C@H]1CCCCO[C@H](CN(C)C(=O)Nc2cccc3ccccc23)[C@@H](C)CN([C@@H](C)CO)C(=O)c2cc(NC(=O)c3ccccc3)ccc2O1 | -41 | -2 | 80 | ·
C[C@H](CO)N1C[C@H](C)[C@@H](CN(C)C(=O)Nc2ccc(F)cc2)Oc2c(NC(=O)Nc3cccc4ccccc34)cccc2C1=O | -43 | 1 | 92 | -1
COc1ccc(NC(=O)N(C)C[C@H]2OCCCC[C@@H](C)Oc3ccc(N(C)C)cc3C(=O)N([C@@H](C)CO)C[C@H]2C)cc1 | -83* | 4 | 37 | ·
O=C(CSC1CC(=O)N(c2ccccc2)C1=O)Nc1ccc(Cl)c(Cl)c1 (configuration not stated) | · | · | · | 0
CC(C)CC#Cc1ccc([C@H]2[C@@H](CO)N3C(=O)CN(C(=O)Cc4ccccc4)C[C@H]23)cc1 | -85* | 0 | · | ·
COc1ccc(NC(=O)Nc2ccc3c(c2)C(=O)N([C@H](C)CO)C[C@H](C)[C@H](CN(C)S(=O)(=O)c2cccs2)OCCCC[C@@H](C)O3)cc1 | -58 | -3 | -21 | -3
CCc1cnc(N2[C@H](C#N)[C@H](c3ccccc3)[C@H]2CO)s1 | 26 | -1 | -7 | ·
Cc1ccccc1S(=O)(=O)N1[C@@H](C#N)[C@@H](c2ccc(-c3ccc(F)cc3)cc2)[C@@H]1CO | -13 | -3 | 107* | ·
SMILES | Pf Dd2 inh | GASC1 inh | T cruzi growth | IDH1 mut inh
C[C@@H]1CN([C@@H](C)CO)C(=O)c2cc(NC(=O)Nc3cccc4ccccc34)ccc2O[C@@H](C)CCCCO[C@@H]1CN(C)C(=O)C1CCCCC1 | -88* | -1 | 96 | ·
OC[C@H]1[C@H](c2ccc(-c3ccccc3F)cc2)[C@H]2CN(Cc3cccnc3)CCCCN21 | 14 | 0 | 72 | ·
C[C@@H]1CCCCO[C@H](CN(C)C(=O)Nc2cccc3ccccc23)[C@@H](C)CN([C@@H](C)CO)C(=O)c2cc(NC(=O)C3CCCCC3)ccc2O1 | -85* | 0 | 52 | ·
CCc1ccc(-n2nc3ccc(NC(=O)COc4ccccc4[N+](=O)[O-])cc3n2)cc1 | · | · | · | 0
CO[C@@H]1CN(C)C(=O)c2ccc(NC(=O)Nc3ccc(C(F)(F)F)cc3)cc2OC[C@H](C)NC[C@H]1C | -95* | -2 | 28 | 0
COc1ccc(CN(C)C[C@H]2OCCCC[C@H](C)Oc3ccc(NS(=O)(=O)c4ccc(OC)cc4)cc3C(=O)N([C@@H](C)CO)C[C@H]2C)cc1 | -83* | 1 | · | -1
C[C@H]1CN([C@@H](C)CO)S(=O)(=O)c2ccc(C#CC(C)(C)O)cc2O[C@H]1CN(C)Cc1ccccc1 | -32 | · | 77 | ·
N#C[C@@H]1[C@H](c2ccc(C#Cc3ccc(F)cc3)cc2)[C@@H](CO)N1C(=O)Nc1ccc(F)cc1 | -47 | -2 | 90 | ·
C[C@H](CO)N1C[C@H](C)[C@H](CN(C)Cc2ccc(C(=O)Nc3ccccc3N)cc2)Oc2c(NC(=O)Nc3ccc(C(F)(F)F)cc3)cccc2C1=O | -77 | -2 | 87 | ·
C[C@@H]1CCCCO[C@@H](CN(C)C(=O)Nc2cccc3ccccc23)[C@@H](C)CN([C@H](C)CO)C(=O)c2cc(NS(=O)(=O)c3ccc(Cl)cc3)ccc2O1 | -57 | -2 | 32 | 4
C[C@H]1CN([C@@H](C)CO)C(=O)Cc2cc(NC(=O)Cc3ccccc3)ccc2O[C@@H]1CN(C)Cc1ccc(C(=O)Nc2ccccc2N)cc1 | -88* | -1 | · | ·
COc1ccccc1-c1cccc(-c2nc(C(=O)Nc3nccs3)cc3c2[C@H](CCO)N(C(=O)CC2CC2)C3)c1 | -86* | 6 | · | ·
COc1cccc(-c2cccc(-c3nc(C(=O)Nc4ccc(-c5ccccc5)cc4)cc4c3[C@@H](CCO)N(S(=O)C(C)(C)C)C4)c2)c1 (some centres not stated) | -84* | -3 | · | ·
COc1cccc(NC(=O)N(C)C[C@H]2OCc3ccccc3-c3c(n(C)c4ccccc34)C(=O)N([C@@H](C)CO)C[C@@H]2C)c1 | -85* | -1 | 20 | ·
COc1ccc(CN(C)C[C@H]2OCCCC[C@H](C)Oc3ccc(NC(=O)Nc4ccc(F)cc4)cc3C(=O)N([C@H](C)CO)C[C@H]2C)cc1 | -81* | -3 | 69 | 2
C[C@H](CO)N1C[C@H](C)[C@H](CN(C)Cc2ccc(C(=O)Nc3ccccc3N)cc2)Oc2ccc(NC(=O)CCC(F)(F)F)cc2C1=O | -81* | -1 | 86 | ·
Cc1noc(C)c1S(=O)(=O)N(C)C[C@H]1Oc2ccc(NC(=O)NC3CCCCC3)cc2CC(=O)N([C@H](C)CO)C[C@H]1C | 11 | -1 | 8 | ·
